Values after ≈ are worked out from the molar mass of the structure shown.
Legend:
[1] = Selectivity index, ratio of GI50 for human HCT116 cells to MIC90 for Mycobacterium tuberculosis H37Ra ATCC 25177 active stage; type: toxicity, cell-based, HCT-116; conditions: read-out: Selectivity Index
Procedure, shortened: (§1)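 Cytotoxicity was measured on human MCF-7, HCT116 and THP-1 cells by MTT assay, with paclitaxel as reference. GI50 is the concentration inhibiting 50% of cell growth. The selectivity index is GI50 for the given cell line divided by MIC90 for the given mycobacterial strain and stage.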

[2] = Antitubercular activity against Mycobacterium tuberculosis H37Ra ATCC 25177 active stage infected in human THP1 cells measured on day 8 by nitrate reductase assay; type: functional, THP-1; conditions: ATCC 25177, 192 h
[3] = Antitubercular activity against Mycobacterium tuberculosis H37Ra ATCC 25177 active stage measured on day 8 by XTT reduction menadione based two-fold dilution assay; type: functional; conditions: ATCC 25177, 192 h
Procedure, shortened: (§2)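 M. tuberculosis H37Ra ATCC 25177 was exposed to 0.7–100 μg/mL in two-fold steps (0.7, 1.5, 3.1 … 100). Active stage was read after 8 days and dormant stage after 12 days of incubation. Inhibition was read by XTT reduction menadione assay (XRMA), absorbance 470 nm. MIC90 is the concentration giving ≥90% inhibition (µg/mL).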

Escherichia coli [4] = assay: Growth inhibition of Escherichia coli at 3 ug/ml; type: functional; conditions: read-out: GI
Procedure, shortened: (§3)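 Screened against Gram-negative E. coli and P. aeruginosa and Gram-positive S. aureus and B. subtilis. Compound was tested at 3 µg/ml, and the read-out is percent growth inhibition.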

Bacillus subtilis [5] = assay: Growth inhibition of Bacillus subtilis at 10 ug/ml; type: functional; conditions: read-out: GI
[6] = Selectivity index, ratio of GI50 for human MCF7 cells to MIC90 for Mycobacterium bovis BCG ATCC 35743 dormant stage; type: toxicity, cell-based; conditions: read-out: Selectivity Index
Procedure, shortened: (§4)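 Cytotoxicity was measured on human MCF-7, HCT116 and THP-1 cells by MTT assay, with paclitaxel as reference. The selectivity index is GI50 for the given cell line divided by MIC90 for the given mycobacterial strain and stage.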

[7] = Antitubercular activity against Mycobacterium tuberculosis H37Ra ATCC 25177 dormant stage infected in human THP1 cells measured on day 12 by nitrate reductase assay; type: functional, THP-1; conditions: ATCC 25177, 288 h
[8] = Selectivity index, ratio of GI50 for human MCF7 cells to MIC90 for Mycobacterium tuberculosis H37Ra ATCC 25177 dormant stage; type: toxicity, cell-based; conditions: read-out: Selectivity Index; procedure, shortened: as §4
[9] = Selectivity index, ratio of GI50 for human HCT116 cells to MIC90 for Mycobacterium bovis BCG ATCC 35743 active stage; type: toxicity, cell-based, HCT-116; conditions: read-out: Selectivity Index; procedure, shortened: as §1
[10] = Antitubercular activity against Mycobacterium bovis BCG ATCC 35743 dormant stage measured on day 12 by nitrate reductase based two-fold dilution assay; type: functional, Mycobacterium bovis BCG str. ATCC 35743; conditions: Mycobacterium tuberculosis variant bovis BCG, ATCC 35743, 288 h
[11] = Cytotoxicity against human MCF7 cells by MTT assay; type: toxicity, cell-based
Staphylococcus aureus [12] = assay: Growth inhibition of Staphylococcus aureus at 10 ug/ml; type: functional; conditions: read-out: GI
Escherichia coli [13] = assay: Antibacterial activity against Escherichia coli; type: functional
[14] = Selectivity index, ratio of GI50 for human MCF7 cells to MIC90 for Mycobacterium bovis BCG ATCC 35743 active stage; type: toxicity, cell-based; conditions: read-out: Selectivity Index; procedure, shortened: as §1
Bacillus subtilis [15] = assay: Antibacterial activity against Bacillus subtilis; type: functional
[16] = Cytotoxicity against human HCT116 cells by MTT assay; type: toxicity, cell-based, HCT-116
Pseudomonas aeruginosa [17] = assay: Antibacterial activity against Pseudomonas aeruginosa; type: functional
Escherichia coli [18] = assay: Growth inhibition of Escherichia coli at 30 ug/ml; type: functional; conditions: read-out: GI
[19] = Antitubercular activity against Mycobacterium tuberculosis H37Ra ATCC 25177 dormant stage measured on day 12 by XTT reduction menadione based two-fold dilution assay; type: functional; conditions: ATCC 25177, 288 h; procedure, shortened: as §2
Staphylococcus aureus [20] = assay: Growth inhibition of Staphylococcus aureus at 30 ug/ml; type: functional; conditions: read-out: GI
Staphylococcus aureus [21] = assay: Antibacterial activity against Staphylococcus aureus; type: functional
[22] = Selectivity index, ratio of GI50 for human HCT116 cells to MIC90 for Mycobacterium tuberculosis H37Ra ATCC 25177 dormant stage; type: toxicity, cell-based, HCT-116; conditions: read-out: Selectivity Index; procedure, shortened: as §4
[23] = Selectivity index, ratio of GI50 for human THP1 cells to MIC90 for Mycobacterium bovis BCG ATCC 35743 dormant stage; type: toxicity, cell-based, THP-1; conditions: read-out: Selectivity Index; procedure, shortened: as §4
[24] = Cytotoxicity against human THP1 cells by MTT assay; type: toxicity, cell-based, THP-1
[25] = Selectivity index, ratio of GI50 for human THP1 cells to MIC90 for Mycobacterium tuberculosis H37Ra ATCC 25177 active stage; type: toxicity, cell-based, THP-1; conditions: read-out: Selectivity Index; procedure, shortened: as §1
[26] = Selectivity index, ratio of GI50 for human THP1 cells to MIC90 for Mycobacterium bovis BCG ATCC 35743 active stage; type: toxicity, cell-based, THP-1; conditions: read-out: Selectivity Index; procedure, shortened: as §1
[27] = Antitubercular activity against Mycobacterium bovis BCG ATCC 35743 active stage measured on day 8 by nitrate reductase based two-fold dilution assay; type: functional, Mycobacterium bovis BCG str. ATCC 35743; conditions: Mycobacterium tuberculosis variant bovis BCG, ATCC 35743, 192 h
Pseudomonas aeruginosa [28] = assay: Growth inhibition of Pseudomonas aeruginosa at 3 ug/ml; type: functional; conditions: read-out: GI; procedure, shortened: as §3
[29] = Selectivity index, ratio of GI50 for human THP1 cells to MIC90 for Mycobacterium tuberculosis H37Ra ATCC 25177 dormant stage; type: toxicity, cell-based, THP-1; conditions: read-out: Selectivity Index; procedure, shortened: as §4
Bacillus subtilis [30] = assay: Growth inhibition of Bacillus subtilis at 30 ug/ml; type: functional; conditions: read-out: GI
Pseudomonas aeruginosa [31] = assay: Growth inhibition of Pseudomonas aeruginosa at 30 ug/ml; type: functional; conditions: read-out: GI
Pseudomonas aeruginosa [32] = assay: Growth inhibition of Pseudomonas aeruginosa at 10 ug/ml; type: functional; conditions: read-out: GI
Staphylococcus aureus [33] = assay: Growth inhibition of Staphylococcus aureus at 3 ug/ml; type: functional; conditions: read-out: GI; procedure, shortened: as §3
Bacillus subtilis [34] = assay: Growth inhibition of Bacillus subtilis at 3 ug/ml; type: functional; conditions: read-out: GI; procedure, shortened: as §3
[35] = Selectivity index, ratio of GI50 for human MCF7 cells to MIC90 for Mycobacterium tuberculosis H37Ra ATCC 25177 active stage; type: toxicity, cell-based; conditions: read-out: Selectivity Index; procedure, shortened: as §1
Escherichia coli [36] = assay: Growth inhibition of Escherichia coli at 10 ug/ml; type: functional; conditions: read-out: GI
[37] = Selectivity index, ratio of GI50 for human HCT116 cells to MIC90 for Mycobacterium bovis BCG ATCC 35743 dormant stage; type: toxicity, cell-based, HCT-116; conditions: read-out: Selectivity Index; procedure, shortened: as §4

SMILES: COc1ccc(-c2csc(N/N=C(\C)c3sc(-c4ccccc4)nc3C)n2)cc1
- selectivity ratio [1]: 15
- MIC90 [2]: 12.3 µg/mL (≈ 29.3 µM)
- IC50 [3]: 0.078 µg/mL (≈ 0.185 µM)
- MIC90 [3]: 6.87 µg/mL (≈ 16.3 µM)
- inhibition of growth at 3 µg/mL (Escherichia coli [4]): 52.1%
- inhibition of growth at 10 µg/mL (Bacillus subtilis [5]): 66.8%
- selectivity ratio [6]: 7
- MIC90 [7]: 9.38 µg/mL (≈ 22.3 µM)
- selectivity ratio [8]: 14
- selectivity ratio [9]: 7
- IC50 [10]: 2.82 µg/mL (≈ 6.71 µM)
- MIC90 [10]: 14 µg/mL (≈ 33.3 µM)
- GI50 ([11]; MCF7 cells): > 100 µg/mL
- GI90 ([11]; mcf7): > 100 µg/mL
- inhibition of growth at 10 µg/mL (Staphylococcus aureus [12]): 69.2%
- MIC (Escherichia coli [13]): > 30 µg/mL
- selectivity ratio [14]: 7
- MIC (Bacillus subtilis [15]): > 30 µg/mL
- GI50 ([16]; HCT116 cells): > 100 µg/mL
- GI90 ([16]; hct-116): > 100 µg/mL
- MIC (Pseudomonas aeruginosa [17]): > 30 µg/mL
- inhibition of growth at 30 µg/mL (Escherichia coli [18]): 84.6%
- IC50 [19]: 0.075 µg/mL (≈ 0.178 µM)
- MIC90 [19]: 7.15 µg/mL (≈ 17 µM)
- inhibition of growth at 30 µg/mL (Staphylococcus aureus [20]): 83.7%
- MIC (Staphylococcus aureus [21]): > 30 µg/mL
- selectivity ratio [22]: 14
- selectivity ratio [23]: 7
- GI50 ([24]; THP1 cells): > 100 µg/mL
- GI90 ([24]; thp-1): > 100 µg/mL
- selectivity ratio [25]: 15
- selectivity ratio [26]: 7
- IC50 [27]: 2.43 µg/mL (≈ 5.78 µM)
- MIC90 [27]: 13.5 µg/mL (≈ 32.1 µM)
- inhibition of growth at 3 µg/mL (Pseudomonas aeruginosa [28]): 48.7%
- selectivity ratio [29]: 14
- inhibition of growth at 30 µg/mL (Bacillus subtilis [30]): 82.5%
- inhibition of growth at 30 µg/mL (Pseudomonas aeruginosa [31]): 85%
- inhibition of growth at 10 µg/mL (Pseudomonas aeruginosa [32]): 69.9%
- inhibition of growth at 3 µg/mL (Staphylococcus aureus [33]): 48.8%
- inhibition of growth at 3 µg/mL (Bacillus subtilis [34]): 44.9%
- selectivity ratio [35]: 15
- inhibition of growth at 10 µg/mL (Escherichia coli [36]): 71.1%
- selectivity ratio [37]: 7
